Data from ChEMBL document CHEMBL3525967, “In vitro glucuronidation of the antibacterial triclocarban and its oxidative metabolites” (Drug Metab Dispos, 2012).
One block for each compound: values may come before it.

How the values were obtained:
[1] = biological target: T1, UDP-glucuronosyltransferase 1A6 (Homo sapiens, UniProt P19224); test: Drug metabolism assessed as human UGT1A6-mediated N-glucuronide-triclocarban formation expressed in baculovirus infected insect sf9 cells incubated for 5 mins prior to UDPGA addition measured after 5 to 30 mins by LC-UV analysis; assay type: ADME
T1 sequence (P19224 whole entry): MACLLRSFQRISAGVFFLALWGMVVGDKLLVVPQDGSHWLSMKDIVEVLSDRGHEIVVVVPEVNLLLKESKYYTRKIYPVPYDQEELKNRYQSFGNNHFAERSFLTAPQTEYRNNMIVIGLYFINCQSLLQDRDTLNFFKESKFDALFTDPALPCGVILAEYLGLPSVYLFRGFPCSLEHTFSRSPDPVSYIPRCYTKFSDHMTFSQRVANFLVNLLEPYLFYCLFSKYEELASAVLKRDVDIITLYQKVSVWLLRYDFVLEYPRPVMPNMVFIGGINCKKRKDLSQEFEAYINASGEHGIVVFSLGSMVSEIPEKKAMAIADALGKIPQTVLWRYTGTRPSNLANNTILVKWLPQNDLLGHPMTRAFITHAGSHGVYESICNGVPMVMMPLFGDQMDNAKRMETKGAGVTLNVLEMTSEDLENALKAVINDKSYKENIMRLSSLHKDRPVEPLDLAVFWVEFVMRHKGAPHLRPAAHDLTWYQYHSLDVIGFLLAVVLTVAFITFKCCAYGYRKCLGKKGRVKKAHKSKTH
Outline: (§1)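 Microsomes or UGT Supersomes (5 µg protein) were held 15 min on ice with alamethicin in 100 mM potassium phosphate pH 7.4. TCC was added at 10 µM (2% DMSO) with 10 mM MgCl2 and 10 mM saccharolactone, pre-warmed 5 min at 37 °C, then started with UDPGA. Samples at 5, 10, 15 and 30 min were quenched in ACN. Product was read by LC-UV at 265 nm; rate came from regression over time, three incubations.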

[2] = Drug metabolism in cynomolgus monkey liver microsomes assessed as N-glucuronide-triclocarban formation incubated for 5 mins prior to UDPGA addition measured after 30 mins by LC-UV-ESI-MS/MS analysis; assay type: ADME, Macaca fascicularis; conditions: 0.5 h
Outline: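 TCC was incubated at 10 µM (2% DMSO) in 100 mM phosphate pH 7.4 with alamethicin-treated microsomes or Supersomes, 10 mM MgCl2 and 10 mM saccharolactone. After 5 min pre-incubation at 37 °C, UDPGA was added to start the reaction. Protein was raised up to 2 mg/mL. Samples were quenched in ACN with 1 µM DCC internal standard, centrifuged, and N-glucuronides detected by LC-ESI-MS/MS in SRM mode.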

[3] = Drug metabolism in human kidney microsomes assessed as N-glucuronide-triclocarban formation incubated for 5 mins prior to UDPGA addition measured after 30 mins by LC-UV-ESI-MS/MS analysis; assay type: ADME; conditions: 0.5 h
Outline: (§2)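 Pooled human kidney or liver microsomes (liver: 25 mixed-gender donors), 5 µg protein, in 200 µL 100 mM potassium phosphate pH 7.4. Alamethicin pre-treated on ice 15 min. Final 10 µM TCC (2% DMSO), with 10 mM MgCl2 and 10 mM saccharolactone, preincubated 5 min at 37 °C. Started with UDPGA (20 mM stock). Sampled at 5, 10, 15 and 30 min into ACN containing 1 µM DCC internal standard.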

[4] = biological target: T2, UDP-glucuronosyltransferase 1A4 (Homo sapiens, UniProt P22310); test: Drug metabolism assessed as human UGT1A4-mediated N'-glucuronide-triclocarban formation expressed in baculovirus infected insect sf9 cells incubated for 5 mins prior to UDPGA addition measured after 5 to 30 mins by LC-UV analysis; assay type: ADME; outline: as §1
T2 sequence (P22310 whole entry): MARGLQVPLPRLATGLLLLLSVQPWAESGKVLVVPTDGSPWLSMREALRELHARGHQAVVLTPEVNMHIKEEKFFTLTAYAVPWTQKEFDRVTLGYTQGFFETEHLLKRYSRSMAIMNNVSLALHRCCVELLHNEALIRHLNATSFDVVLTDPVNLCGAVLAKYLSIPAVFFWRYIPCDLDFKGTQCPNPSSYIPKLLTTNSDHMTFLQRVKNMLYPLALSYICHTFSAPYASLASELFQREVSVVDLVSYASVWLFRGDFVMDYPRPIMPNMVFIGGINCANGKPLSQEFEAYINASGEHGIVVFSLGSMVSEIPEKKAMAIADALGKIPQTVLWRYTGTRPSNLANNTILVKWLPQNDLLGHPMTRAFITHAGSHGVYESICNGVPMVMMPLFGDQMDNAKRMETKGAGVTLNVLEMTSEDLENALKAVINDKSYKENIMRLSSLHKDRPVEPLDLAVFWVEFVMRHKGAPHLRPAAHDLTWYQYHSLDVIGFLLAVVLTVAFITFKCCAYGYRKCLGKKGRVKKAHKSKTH

[5] = Drug excretion in Sprague-Dawley rat urine assessed as N'-glucuronide-triclocarban formation at 1 mg/kg, po by LC-MS analysis; assay type: ADME, organism-based; set-up: dose 1 mg/kg, route oral; conditions: in vivo
[6] = Drug excretion in Sprague-Dawley rat urine assessed as 3'-O-glucuronide-triclocarban formation at 1 mg/kg, po by LC-MS analysis; assay type: ADME, organism-based; set-up: dose 1 mg/kg, route oral; conditions: in vivo
[7] = Drug metabolism in human kidney microsomes assessed as N'-glucuronide-triclocarban formation incubated for 5 mins prior to UDPGA addition measured after 30 mins by LC-UV-ESI-MS/MS analysis; assay type: ADME; conditions: 0.5 h; outline: as §2
[8] = Drug excretion in Swiss webster mouse urine assessed as 2'-O-glucuronide-triclocarban formation at 5 mg/kg, po by LC-MS analysis; assay type: ADME, organism-based; set-up: dose 5 mg/kg, route oral; conditions: in vivo
Outline: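 Mice were housed two per metabolic cage, with blank urine collected over the 24 h before dosing. TCC was given by oral gavage as a 1 mg/mL solution in 20/80 DMSO/PEG400 (v/v) at 5 mg/kg. Urine was collected at 0-24 h and 24-48 h and analysed by online LC-MS. Values are the mean of two independent experiments.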

[9] = Drug metabolism in B6C3F1 mouse liver microsomes assessed as N'-glucuronide-triclocarban formation incubated for 5 mins prior to UDPGA addition measured after 5 to 30 mins by LC-UV analysis; assay type: ADME; outline: as §1
Liver microsome = test: Drug metabolism in Sprague-Dawley rat liver microsomes assessed as retention time at 10 uM by LC-UV-MS method in presence of UDPGA; assay type: ADME
[10] = Drug metabolism in B6C3F1 mouse liver microsomes after 30 mins by LC-ESI-MS analysis; assay type: ADME
Outline: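 2'-OH-TCC at 0.2, 0.5, 1, 2, 3, 5, 10 and 50 µM incubated with liver microsomes (alamethicin, MgCl2, saccharolactone, UDPGA; 37 °C), sampled at 5, 10, 15 and 30 min. Samples ≥5 µM diluted 1:9 in ACN; LC-ESI-MS. KM and vmax fitted from rate vs concentration; intrinsic clearance derived from these; mean and SD of three.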

SMILES: O=C(Nc1ccc(Cl)cc1)Nc1ccc(Cl)c(Cl)c1 [TRICLOCARBAN]
Drug metabolism [1]: metabolite_not_detected | Drug metabolism [2]: metabolite_detected | Drug metabolism [3]: metabolite_detected | Drug metabolism [4]: metabolite_not_detected | Drug excretion [5]: metabolite_not_detected | Drug excretion [6]: metabolite_detected | Drug metabolism [7]: metabolite_detected | Drug excretion [8]: metabolite_detected | Drug metabolism [9]: metabolite_not_detected

Retention_time (Liver microsome): 2.26 min
SMILES: O=C(Nc1ccc(Cl)c(O)c1)Nc1ccc(Cl)c(Cl)c1

Km at 0.5 h ([10]; B6C3F1, mouse, liver microsomes): 2.46 µM | Vmax ([10]; mouse, microsomes, 0.5 h): 1.45 nmol/min/mg
SMILES: O=C(Nc1ccc(Cl)c(Cl)c1)Nc1ccc(Cl)cc1O
